From PubChem
AHR act = activates the human aryl hydrocarbon receptor; P35869; AHR-responsive luciferase reporter cells, luminescence; activation, % at 5 µM; actives 2.5% (n = 320,000); AID 2796; in the data active = activation above about 47%
Tb MetRS inh = Trypanosoma brucei MetRS inhibition; purified T. brucei MetRS, ATP depletion, Kinase-Glo luminescence; inhibition, % at 11.9 µM; actives 0.4% (n = 360,000);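 active = inhibition above a per-plate cutoff of the control wells' mean inhibition plus 3 SD, cut at about 5.5% in these data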
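System: purified T. brucei MetRS enzyme / Detection: Kinase-Glo luciferase luminescence reporting remaining unconsumed ATP / Medium: HEPES buffer with MgCl2, KCl, DTT, spermine, BSA, pyrophosphatase / Replication: singlicate, one well per compound / Evaluation: percent inhibition relative to median high and low control wells / Schedule: 2 h aminoacylation at 25 °C after 15 min preincubation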
MsrA act = activates bovine MsrA enzyme; activation, % at 10.6 µM; purified bovine MsrA, absorbance read-out; actives 0.3% (n = 360,000); in the data active = activation above about 7.5%
HTR2A ag = agonists of mouse serotonin 5-HT2A receptor (HTR2A); activation, % at 7.6 µM; P35363; actives 0.66% (n = 360,000); CHO-K1 mHTR2A beta-arrestin complementation, luminescence; percent of 30 µM serotonin response;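 active = activation above a run cutoff, the mean activation of all tested compounds plus 3 SD, cut at about 14% in these data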
Target sequence (P35363 whole entry, looked up): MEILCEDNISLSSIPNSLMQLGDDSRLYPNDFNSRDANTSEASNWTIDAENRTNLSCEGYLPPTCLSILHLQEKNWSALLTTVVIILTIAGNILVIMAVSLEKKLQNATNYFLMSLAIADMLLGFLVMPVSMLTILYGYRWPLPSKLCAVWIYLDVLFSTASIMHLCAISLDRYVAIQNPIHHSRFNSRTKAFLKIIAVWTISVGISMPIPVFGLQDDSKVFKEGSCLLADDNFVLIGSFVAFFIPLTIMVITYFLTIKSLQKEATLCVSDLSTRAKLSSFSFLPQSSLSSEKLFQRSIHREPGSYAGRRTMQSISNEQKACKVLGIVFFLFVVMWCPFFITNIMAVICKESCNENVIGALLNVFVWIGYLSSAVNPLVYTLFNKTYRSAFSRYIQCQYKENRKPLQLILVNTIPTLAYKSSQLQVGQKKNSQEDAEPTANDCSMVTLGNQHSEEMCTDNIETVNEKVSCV
MsrA inhibitor = bovine MsrA inhibition; purified bovine MsrA, absorbance read-out; actives 0.75% (n = 360,000); inhibition, % at 15.5 µM; AID 651718; in the data active = inhibition above about 4.5%
AI-2 QS modul = modulators of Vibrio harveyi AI-2 quorum sensing system | Vibrio harveyi JMH597 AI-2 luminescence/OD600 ratio, 9 h; active compounds read low; strain lacks LuxN and CqsS sensors; 0 = neutral-control median | activity change, % at 7.5 µM | actives 0.4% (n = 300,000) | AID 2094; in the data active = activity change below about -75%, passing the limit was not always enough; inconclusive = no clear call, values can overlap the other calls;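 also: luminescence divided by OD600 gain over 9 h not by final OD600 alone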
JMH597 growth rt = retest: inhibitors of Vibrio harveyi JMH597 growth | actives 1% (n = 750) | shares compounds with AI-2 QS modul | growth inhibition, % at 7.5 µM | OD600 absorbance, 9 h; lacks LuxN and CqsS sensors;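 active = every replicate shows growth inhibition above 50%; inconclusive = at least half, but not all, replicates pass that cutoff; inactive = fewer than half of replicates pass it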
BB721 const-QS lum = retest counter-screen: lowers luminescence of constitutive-QS Vibrio harveyi BB721; shares compounds with AI-2 QS modul; 9 h; inhibition, % at 7.5 µM; actives 95% (n = 750); AID 2727;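 active = inhibition above about 80% in every replicate, not just on average, limit read from the data; inconclusive = at least half of replicates past the limit, but not all; inactive = fewer than half of replicates past the limit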
BB721 growth = retest: inhibitors of Vibrio harveyi BB721 growth; OD600 absorbance, 9 h; shares compounds with AI-2 QS modul; actives 3% (n = 750); AID 2728; growth inhibition, % at 7.5 µM;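 active = every replicate shows growth inhibition above 50%; inconclusive = at least half but not all replicates above 50% inhibition; inactive = under half of replicates above 50% inhibition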
JMH597 AI-2 mod = Vibrio harveyi AI-2 signaling luminescence modulation – JMH597 strain, confirmation | shares compounds with AI-2 QS modul | Vibrio harveyi JMH597 AI-2 quorum sensing luminescence, 9 h; luxN and CqsS knockout, AI-2 only | inhibition, % at 7.5 µM | actives 97% (n = 750) | AID 2736;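 active = every replicate shows more than 75% inhibition of signal versus neutral control wells; inconclusive = half to three quarters of replicates exceed 75% inhibition; inactive = fewer than half of replicates exceed 75% inhibition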
Of the large screens only hits and unclear results are named; the others gave an inactive call (follow-up assays come after a bar, where shown). Sampled rows, rich in hits. Any-hit rate of the full collection: about 4.4%.

Cc1ccc(S(=O)(=O)/C=C/c2ccccc2)cc1	AI-2 QS modul -85 | JMH597 growth rt inactive | BB721 const-QS lum 93 | BB721 growth inactive | JMH597 AI-2 mod 100
CCCCN(Cc1nc2ccccc2c(=O)[nH]1)C(=O)c1nn(C)c(=O)c2ccccc12	none (no result: AHR act, AI-2 QS modul)
O=C(O)c1ccc(-c2nc3ccccc3[nH]2)cc1	none
CC(=O)c1cccc(NC(=O)Cn2cc3c(n2)CCCC3)c1	AI-2 QS modul -89 | JMH597 growth rt inactive | BB721 const-QS lum 97 | BB721 growth inactive | JMH597 AI-2 mod 98
CN(C)S(=O)(=O)c1ccc(NC(=O)CSc2ncnc3ccccc23)cc1	AI-2 QS modul -86.4 | JMH597 growth rt inactive | BB721 const-QS lum 91.6 | BB721 growth inactive | JMH597 AI-2 mod 93.8
CC(=O)c1cccc(NC(=O)COC(=O)c2n[nH]c3ccccc23)c1	AI-2 QS modul -81 | JMH597 growth rt inactive | BB721 const-QS lum 95 | BB721 growth inactive | JMH597 AI-2 mod 97
O=C1N/C(=N\N=C\c2cccs2)SC1Cc1cccc(Cl)c1Cl (stereo not drawn)	none
O=[N+]([O-])c1ccc(N/N=C/c2cccc(O)c2O)cc1	AI-2 QS modul -81.9 | JMH597 growth rt inactive | BB721 const-QS lum 92.7 | BB721 growth inactive | JMH597 AI-2 mod 96.2
CNc1snc(C)c1C(=O)OC(C)C(=O)Nc1cccc(OC)c1 (stereo not drawn)	none (no result: AI-2 QS modul)
O=C(NCc1ccccn1)c1ccccc1OCc1ccc(F)cc1	none
COc1ccc(S(=O)(=O)N2CCCC(C(=O)N3CCOCC3)C2)cc1Cl (stereo not drawn)	none
CCCCc1c(-c2ccccc2OC)ncn1Cc1ccc([N+](=O)[O-])cc1	none (no result: AHR act, Tb MetRS inh, MsrA act, HTR2A ag, AI-2 QS modul)
Cc1nc(C(=O)N2CCCC(Nc3ccc(C)c(C)c3)C2)cs1 (stereo not drawn)	none (no result: AHR act)
Cn1c(C(C#N)C(=O)Cc2cccc3ccccc23)nc2ccccc21 (stereo not drawn)	none
CCN1CCN(c2oc(-c3ccccc3C)nc2S(=O)(=O)c2ccccc2)CC1	none (no result: AHR act, AI-2 QS modul)
O=C(NCCc1ccccc1)c1nccc2ccccc12	none
COc1c(O)cc2c(c1O)C(=O)CC(c1ccccc1)O2 (stereo not drawn)	none (no result: AHR act, Tb MetRS inh, MsrA act, HTR2A ag, MsrA inhibitor)
Cc1nn(CC(=O)Nc2ccc(C(=O)N(C)C)cc2)c(=O)c2ccccc12	AI-2 QS modul -90 | JMH597 growth rt inactive | BB721 const-QS lum 97 | BB721 growth inactive | JMH597 AI-2 mod 98
CCc1ccc(CNC(=O)Cn2nc(-c3ccc(C)cc3)ccc2=O)cc1	AI-2 QS modul -79.0 (no result: Tb MetRS inh, MsrA act, HTR2A ag, MsrA inhibitor) | JMH597 growth rt inactive | BB721 const-QS lum 89.8 | BB721 growth inactive | JMH597 AI-2 mod 94.2
CCSc1nsc(NC(=O)Nc2ccc(F)cc2F)n1	AI-2 QS modul inconclusive (no result: MsrA inhibitor) | JMH597 growth rt 82 | BB721 const-QS lum 94 | BB721 growth inconclusive | JMH597 AI-2 mod 99
O=C(NCc1ccccc1)c1cc2ccccc2o1	AI-2 QS modul -86.1 | JMH597 growth rt inactive | BB721 const-QS lum 93.8 | BB721 growth inactive | JMH597 AI-2 mod 94.9
COc1ccc(-c2noc(-c3cccs3)n2)cc1OC	none
Clc1cccc(OCc2nc(-c3ccncc3)no2)c1	AI-2 QS modul -88 | JMH597 growth rt inactive | BB721 const-QS lum 96 | BB721 growth inactive | JMH597 AI-2 mod 97
N#Cc1nc(-c2ccccc2)oc1NCc1ccco1	AI-2 QS modul inconclusive | JMH597 growth rt inactive | BB721 const-QS lum 90 | BB721 growth inactive | JMH597 AI-2 mod 93
COC(=O)C1=C(C)N(Cc2ccccc2C(F)(F)F)C(=NCc2ccc3c(c2)OCO3)NC1c1cccc(C(F)(F)F)c1 (stereo not drawn)	none (no result: AHR act, Tb MetRS inh, MsrA act, HTR2A ag, AI-2 QS modul)
S=C(NCCN1CCOCC1)N/N=C/c1ccccc1	none
CC(C)=CC(=O)Nc1ccc(OCc2ccccc2)cc1	AI-2 QS modul -83 | JMH597 growth rt inactive | BB721 const-QS lum 94 | BB721 growth inactive | JMH597 AI-2 mod 96
Cc1ccc(OCC(=O)O/N=C(\N)c2cccnc2)cc1	AI-2 QS modul -84 | JMH597 growth rt inactive | BB721 const-QS lum 92 | BB721 growth inactive | JMH597 AI-2 mod 95
CC(C)C[C@H]1CNC(=O)C(=O)N1CC1CCN(CCC(C)c2ccccc2)CC1 (stereo partly drawn)	none (no result: AHR act, AI-2 QS modul)
COC(=O)C1=C(C)N(Cc2ccccc2C(F)(F)F)C(=NCc2ccc(OC)cc2)NC1c1cccc(Cl)c1 (stereo not drawn)	none (no result: AHR act, Tb MetRS inh, MsrA act, HTR2A ag, AI-2 QS modul)
CNC(=O)COc1ccc2oc3c(c2c1)CCCC3	none
CN(C)CCNC(=O)C1(C)Cc2c(-c3cccc(C(F)(F)F)c3)ccnc2O1 (stereo not drawn)	none (no result: AHR act, AI-2 QS modul)
COc1ccc(NC(=O)c2cccs2)cc1NC(=O)c1ccco1	none
O=S1(=O)N[C@@H](Cc2ccccc2)COc2cccc(NCCO)c21	none (no result: AHR act, Tb MetRS inh, MsrA act, HTR2A ag, AI-2 QS modul)
Cc1ccc(SCCNS(=O)(=O)c2ccc(F)cc2)cc1	AI-2 QS modul -93.9 | JMH597 growth rt inactive | BB721 const-QS lum 93.6 | BB721 growth inactive | JMH597 AI-2 mod 94.6
COc1ccc(C(=O)Nc2cccc(S(=O)(=O)NC3=NCCC3)c2)cc1OC	none (no result: AI-2 QS modul)
Cc1c(NC(=S)NC(=O)c2cccc(Cl)c2)c(=O)n(-c2ccccc2)n1C	none
O=C1CCC(/C=C/c2ccccc2)=NN1	none
CCc1ccccc1NC(=O)COC(=O)c1cccs1	none
C[C@@H]1CNC(=O)c2c(C(=O)N[C@@H](Cc3c[nH]c4ccccc34)C(=O)OC(C)(C)C)ncn21	none (no result: AHR act, AI-2 QS modul)
COc1ccc(CNc2oc(-c3ccccc3)nc2C#N)cc1	AI-2 QS modul -95 | JMH597 growth rt inactive | BB721 const-QS lum 98 | BB721 growth inactive | JMH597 AI-2 mod 99
CC(=O)C1=C(C)N(Cc2ccc(Cl)cc2)C(=S)NC1c1ccc(Cl)cc1 (stereo not drawn)	none (no result: AHR act, Tb MetRS inh, MsrA act, HTR2A ag, AI-2 QS modul)
CC1(c2ccccc2)NC(=O)N(CC(=O)Nc2cccc(C#N)c2)C1=O (stereo not drawn)	AI-2 QS modul -95 | JMH597 growth rt inactive | BB721 const-QS lum 97 | BB721 growth inactive | JMH597 AI-2 mod 98
Cc1cccc(NC(=O)CN2C(=O)NC(Cc3ccccc3)C2=O)c1 (stereo not drawn)	AI-2 QS modul inconclusive | JMH597 growth rt inactive | BB721 const-QS lum 85 | BB721 growth inactive | JMH597 AI-2 mod 89
CN(C(=O)c1ccc(NC(=O)Cc2ccc(NC(=O)C3CCCN(C(=O)C4CC4)C3)cc2)cc1)C1CC1 (stereo not drawn)	none (no result: AI-2 QS modul)
